Experimental data from different studies.
Target: Serine/threonine-protein kinase Sgk3 (SGK3, Homo sapiens, UniProt Q96BR1)
Sequence (Q96BR1 1-496, as in one of the studies): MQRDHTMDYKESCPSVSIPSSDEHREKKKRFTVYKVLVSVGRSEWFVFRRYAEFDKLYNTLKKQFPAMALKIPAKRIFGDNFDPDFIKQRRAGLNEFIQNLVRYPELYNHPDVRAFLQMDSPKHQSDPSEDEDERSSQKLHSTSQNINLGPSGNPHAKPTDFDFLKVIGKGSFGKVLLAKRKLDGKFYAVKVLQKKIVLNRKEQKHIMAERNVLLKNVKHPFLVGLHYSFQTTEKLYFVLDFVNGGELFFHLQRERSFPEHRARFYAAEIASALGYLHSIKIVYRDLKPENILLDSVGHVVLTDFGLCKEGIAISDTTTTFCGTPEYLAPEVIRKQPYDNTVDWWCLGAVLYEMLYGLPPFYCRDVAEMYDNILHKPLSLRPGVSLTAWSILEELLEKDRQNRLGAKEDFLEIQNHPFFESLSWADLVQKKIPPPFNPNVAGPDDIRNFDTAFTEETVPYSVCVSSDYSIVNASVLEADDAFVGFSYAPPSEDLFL

With C=CC(=O)N1CCC[C@@H](n2nc(-c3ccc(Oc4ccccc4)cc3)c3c(N)ncnc32)C1 the inhibition was 9% (enzyme activity; inhibitor; 1 µM).
Cc1cc(O)c(-c2ccc([C@@H](C)CN(C)C)cc2)c2c1[nH]c(=O)c1sccc12 has an inhibition of 3.22% (enzyme activity; inhibitor; 0.1 µM).
C#Cc1cc(-c2cc(Nc3nc(N[C@@H](C)c4ccc(F)cn4)ncc3Cl)n[nH]2)ccc1C=O gave an inhibition of 19.1% (enzyme activity; inhibitor; 0.2 µM).
The remaining signal of C[C@H]1CC[C@H](n2c3cnccc3c3cnc(Nc4ccc5c(n4)CCN(C(=O)CO)C5)nc32)CC1 is reported as 39% (cell-free assay; 1 µM).
For CO[C@@H]1[C@H](N(C)C(=O)c2ccccc2)C[C@H]2O[C@]1(C)n1c3ccccc3c3c4c(c5c6ccccc6n2c5c31)C(=O)NC4, the inhibition was 43% (enzyme activity; inhibitor; 1 µM).
The activity vs control of CC(C)S(=O)(=O)c1ccc2nccc(Nc3ccc4sc(C5CCCC5)nc4c3)c2c1 is reported as 110% (enzyme activity; inhibitor; 1 µM).
COc1ccc2[nH]c3c4[nH]c5ccc(OC)cc5c4c4c(c3c2c1)C(=O)NC4=O has a remaining binding of 8.1% (binding; 1 µM).
CCCCC(=O)Nc1ccc(-c2ccc3ncn(CCC)c(=O)c3c2)cn1 gave a remaining binding of 97% (binding; competition with immobilised ligand; 0.5 µM).
